Experimental findings from ChEMBL document CHEMBL3232740, “Differences in conformational dynamics between Plasmodium falciparum and human Hsp90 orthologues enable the structure-based discovery of pathogen-selective inhibitors” (J Med Chem, 2014) are described below.

The nature of assay [1]: Inhibition of Plasmodium falciparum HSP90 ISG-LGA mutant expressed in yeast assessed as growth inhibition of host after 72 hrs. In outline: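 Host was an isogenic S. cerevisiae strain derived from DP533 (Δhsc82 Δhsp82 pdr5), carrying Flag-tagged PfHsp90 ISG-LGA/K313Q from a low-copy plasmid as its only Hsp90. Cultures were diluted to OD600 0.1 in minimal medium with 2% DMSO. OD600 was read every 30 min for 72 h. Growth % was maximal growth-curve slope relative to solvent-only; IC50 from triplicate dose-response.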

The nature of assay [2]: Ratio of IC50 for rat L6 cells to IC50 for Plasmodium falciparum NF54. In outline: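 Ratio of two IC50s. P. falciparum NF54 was grown in human erythrocytes (Trager–Jensen) for a 72 h assay window, with growth read as [3H]hypoxanthine incorporation. Cytotoxicity was measured in rat skeletal myoblast L6 cells.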
In the next assay the test system is Plasmodium falciparum. As to the kind of experiment: Antiplasmodial activity against Plasmodium falciparum NF54 infected in human erythrocytes assessed as growth inhibition by [3H]hypoxanthine incorporation assay. It counts as functional, organism-based.
The target of the next assay is T1, HSP90 (Plasmodium falciparum 3D7, UniProt Q8IL32).
T1 sequence (Q8IL32 whole entry): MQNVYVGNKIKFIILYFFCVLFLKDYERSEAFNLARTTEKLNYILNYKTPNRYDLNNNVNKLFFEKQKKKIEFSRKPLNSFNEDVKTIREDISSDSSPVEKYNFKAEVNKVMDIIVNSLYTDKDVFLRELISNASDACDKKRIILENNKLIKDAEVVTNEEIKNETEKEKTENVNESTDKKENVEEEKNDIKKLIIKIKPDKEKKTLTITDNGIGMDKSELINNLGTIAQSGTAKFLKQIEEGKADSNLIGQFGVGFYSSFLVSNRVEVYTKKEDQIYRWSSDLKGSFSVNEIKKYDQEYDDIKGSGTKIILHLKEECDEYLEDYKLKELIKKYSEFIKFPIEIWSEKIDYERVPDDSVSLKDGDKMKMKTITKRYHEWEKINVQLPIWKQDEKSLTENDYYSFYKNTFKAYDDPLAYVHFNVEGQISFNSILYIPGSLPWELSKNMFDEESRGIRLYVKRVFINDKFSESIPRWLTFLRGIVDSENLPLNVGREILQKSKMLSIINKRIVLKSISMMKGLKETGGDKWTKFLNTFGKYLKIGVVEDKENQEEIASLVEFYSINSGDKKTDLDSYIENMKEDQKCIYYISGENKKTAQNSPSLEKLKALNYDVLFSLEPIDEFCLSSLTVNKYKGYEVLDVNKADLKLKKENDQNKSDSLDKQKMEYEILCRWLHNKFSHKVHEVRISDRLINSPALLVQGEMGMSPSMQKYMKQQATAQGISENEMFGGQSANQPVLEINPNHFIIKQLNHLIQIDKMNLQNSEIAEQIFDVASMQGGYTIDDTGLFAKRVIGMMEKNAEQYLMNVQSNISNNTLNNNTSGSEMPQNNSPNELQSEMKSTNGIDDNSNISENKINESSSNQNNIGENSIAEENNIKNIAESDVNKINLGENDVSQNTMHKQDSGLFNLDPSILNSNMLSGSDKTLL
As to the kind of experiment: Binding affinity to N-terminal FLAG-tagged Plasmodium falciparum recombinant HSP90 (1 to 223) expressed in Escherichia coli BL21(DE3) by microscale thermophoresis assay. An outline of the steps:
(§1)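 Recombinant Pf Hsp90 proteins were expressed in E. coli BL21 DE3 pLysS in LB, induced with 0.5 mM IPTG for 18 h at 20 °C. They were purified by His-affinity then size exclusion, keeping the 33 kDa fractions. Ligand was titrated in 1:1 dilutions against 100 nM protein with 5% DMSO. MST was run at 40% LED and 40% MST power.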

The subject of another assay is L6. As to the kind of experiment: Cytotoxicity against rat L6 cells after 72 hrs by Alamar Blue assay. It counts as cell-based. On the technique in general: The colour change of resazurin is a common sign of viable cells or microbes.
A short description of assay [3]: Binding affinity to N-terminal FLAG-tagged Plasmodium falciparum recombinant HSP90 R98K mutant expressed in Escherichia coli BL21(DE3) by microscale thermophoresis assay. An outline of the steps:
as §1
A general note: MST reads how a fluorescent partner responds to local heating, with and without ligand.

A short description of assay [4]: Binding affinity to N-terminal FLAG-tagged Plasmodium falciparum recombinant HSP90 ISG-LGA mutant expressed in Escherichia coli BL21(DE3) by microscale thermophoresis assay. In outline:
as §1

In assay [5] the test system is Heat-shock protein (Plasmodium falciparum), Q25869 [K313Q]. As to the kind of experiment: Inhibition of Plasmodium falciparum HSP90 K313Q mutant expressed in yeast assessed as growth inhibition of host at 100 uM after 72 hrs.
Chain of Heat-shock protein (Plasmodium falciparum), Q25869 [K313Q] (Q25869 whole entry K313Q): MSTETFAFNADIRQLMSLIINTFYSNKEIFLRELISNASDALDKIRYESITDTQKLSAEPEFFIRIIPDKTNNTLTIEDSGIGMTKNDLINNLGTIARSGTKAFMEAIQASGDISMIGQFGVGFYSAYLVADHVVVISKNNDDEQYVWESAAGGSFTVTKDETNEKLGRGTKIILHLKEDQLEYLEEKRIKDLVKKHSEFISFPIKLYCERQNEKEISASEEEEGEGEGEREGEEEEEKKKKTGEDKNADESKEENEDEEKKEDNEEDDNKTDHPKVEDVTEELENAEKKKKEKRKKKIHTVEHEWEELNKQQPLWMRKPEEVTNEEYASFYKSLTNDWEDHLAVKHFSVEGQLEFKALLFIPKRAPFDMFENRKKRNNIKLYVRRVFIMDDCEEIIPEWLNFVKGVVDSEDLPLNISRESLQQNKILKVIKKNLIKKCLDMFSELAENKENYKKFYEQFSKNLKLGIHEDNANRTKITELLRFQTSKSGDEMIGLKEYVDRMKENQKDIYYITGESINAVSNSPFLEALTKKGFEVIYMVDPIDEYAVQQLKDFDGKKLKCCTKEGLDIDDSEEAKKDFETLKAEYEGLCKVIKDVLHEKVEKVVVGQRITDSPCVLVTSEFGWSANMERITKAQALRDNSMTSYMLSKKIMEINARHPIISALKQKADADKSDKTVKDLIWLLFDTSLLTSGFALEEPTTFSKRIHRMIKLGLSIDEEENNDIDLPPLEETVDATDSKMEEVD

Active and inactive are the calls of the source. No cut-off for these calls is given here.

On to `COCC(=O)Nc1c(C(=O)OC)n(CCC(C)C)c2ncc(NC(C)CCC=C(C)C)cc12` (racemic), for which the IC50 came to 61.2 µM in assay [1]; 5.75 µM with Plasmodium falciparum (Plasmodium falciparum, NF54); 63 µM in the assay with L6 (Rattus norvegicus, L6, 72 h). Besides, the “Ratio IC50” value in assay [2] is >10. The equilibrium dissociation constant (Kd) is 14.1 µM on HSP90 and 16.5 µM in assay [3].

In the case of `COCC(=O)Nc1c(C(=O)OC)n(C)c2ncc(NC(C)CCC=C(C)C)cc12` (racemic), the Kd on HSP90 worked out at 115 µM.

Turning to `COC1=C2C[C@@H](C)C[C@H](OC)[C@H](O)[C@@H](C)/C=C(\C)[C@H](OC(N)=O)[C@@H](OC)/C=C\C=C(/C)C(=O)NC(=CC1=O)C2=O` [GELDANAMYCIN], the figures for the IC50 with Plasmodium falciparum and in the assay with L6 (l6) were 0.148 µM and 6 µM, respectively. The Kd in assay [4] was 0.103 µM.

Regarding `COCCn1c(C(=O)OC)c(NC(=O)Cc2ccccc2)c2cc(NC3CCCCCCC3)cnc21`, the inhibition result in assay [5] was “Active”.

With `COCC(=O)Nc1c(C(=O)OC)n(CCC(C)C)c2ncc(NC(C)C)cc12`, in assay [2], the Ratio IC50 was found to be 4. In addition, the 50% inhibitory concentration (IC50) with Plasmodium falciparum (Plasmodium falciparum, NF54) came out at 13.8 µM; in the assay with L6 (Rattus norvegicus, L6, 72 h), 56 µM. Moreover, on HSP90, the equilibrium dissociation constant (Kd) came to 175 µM.

`COCC(=O)Nc1c(C(=O)OC)n(CCC(C)C)c2ncc(NC3CCCCCCC3)cc12`: the “Ratio IC50” value in assay [2] was >10. For the same compound, the IC50 was 5.02 µM in the assay with Plasmodium falciparum (Plasmodium falciparum, NF54) and 56 µM in the assay on L6 (Rattus norvegicus, L6, 72 h). In addition, the dissociation constant (Kd) at HSP90 was 25.4 µM.

The IC50 is the point on the concentration scale where inhibition reaches its midpoint. Usually Kd stands for the constant that tells how readily two partners part at equilibrium.
